How the values were obtained:
[1] = test system: initiation or propagation pathway of the coagulation cascade (plasma); assay: Activated partial thromboplastin time; format: biochemical, human; conditions: control 41.3 ± 0.7 s
[2] = test system: extrinsic pathway and common pathways of the coagulation cascade (plasma); assay: Prothrombin time test; format: biochemical, human; conditions: control 15 ± 2 s
[3] = test system: calcium-dependent coagulation cascade factors (plasma); assay: Plasma recalcification time test; format: biochemical, human; conditions: control 196.9 ± 9 s
Procedure, shortened: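 Pooled citrated plasma from healthy donors (100 µL) was incubated with saline or test compound for 10 min at 37 °C. CaCl₂ was added (12.5 mM final) and clotting time recorded in a coagulometer. Mean ± SEM.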

[4] = test system: platelet-rich plasma (PRP); conditions: 1 µM, ADP 15 µM
[5] = test system: P2X7R; conditions: ATP concentration required for activation; cited from earlier work
[6] = test system: ATP-induced paw edema; assay: ATP-induced paw edema assay; format: in vivo, mice (Swiss Webster); conditions: 10 mM ATP subplantar, phlogistic agent
Procedure, shortened: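 Male Swiss Webster mice (~30 g) were given test compound at 100, 500 or 1000 ng/kg i.p. 1 h before ATP (10 mM/paw subplantar, 20 µL), with 0.9% NaCl in the contralateral paw. Diclofenac 10 mg/kg i.p. was the positive control and saline the negative control. Paw volume was read by plethysmometer 60 min after ATP. Three experiments on different days; mean ± SD; one-way ANOVA/Tukey.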

[7] = test system: carrageenan-induced peritonitis; assay: Carrageenan-induced peritonitis, total and differential leukocyte count; format: in vivo, mice; conditions: for % Mononuclear cells / % Neutrophils: mean ± SD
Procedure, shortened: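 Mice were pretreated i.p. (100 µL) with test compound or dexamethasone 10 mg/kg, then given carrageenan 10 mg/kg i.p. 1 h later; PBS pH 7.4 served as negative control. Peritoneal fluid was collected 3 h after first administration. Total leukocytes were counted in a Neubauer chamber. Slides were methanol-fixed 5 min and Giemsa-stained 15–20 min; 100 cells were counted per slide. Three experiments on different days; mean ± SD; ANOVA/Tukey.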

[8] = substance alone, 10 mg/kg as printed, differential count of 100 cells
[9] = pretreatment, then carrageenan 10 mg/kg 1 h later

Compound: COc1cc(S(=O)(=O)O)cc2cc(S(=O)(=O)O)c(NC(=O)c3ccc(C)c(NC(=O)c4cccc(NC(=O)Nc5cccc(C(=O)Nc6cc(C(=O)Nc7cc8c(OC)cc(S(=O)(=O)O)cc8cc7S(=O)(=O)O)ccc6C)c5)c4)c3)cc12 [NF770]
- clotting time in the aPTT test ([1]; 1 µM): 40.9 ± 1 s
- clotting time in the aPTT test ([1]; 10 µM): 42.2 ± 1 s
- prothrombin time ([2]; 1 µM): 15.5 ± 1 s
- prothrombin time ([2]; 10 µM): 15.7 ± 1 s
- plasma recalcification clotting time ([3]; 1 µM): 200.4 ± 12 s
- plasma recalcification clotting time ([3]; 10 µM): 198 ± 8 s

Compound: COC(=O)[C@H](c1ccccc1Cl)N1CCc2sccc2C1 [clopidogrel]
- ADP-induced platelet aggregation [4]: inhibited ADP-induced platelet aggregation

Compound: Nc1ncnc2c1ncn2[C@@H]1O[C@H](COP(=O)(O)OP(=O)(O)OP(=O)(O)O)[C@@H](O)[C@H]1O [ATP]
- EC50 [5]: ≥ 100 µM
- increase in paw edema compared to the saline group [6]: 30%

Compound: O=C1CN=C(c2cccc(Br)c2)c2oc3ccccc3c2N1 [5-BDBD]
- clotting time in the aPTT test ([1]; 1 µM): 41.9 ± 0.6 s
- clotting time in the aPTT test ([1]; 10 µM): 42.5 ± 0.8 s
- prothrombin time ([2]; 1 µM): 15.4 ± 0.7 s
- prothrombin time ([2]; 10 µM): 15.7 ± 0.5 s
- plasma recalcification clotting time ([3]; 1 µM): 204.6 ± 9 s
- plasma recalcification clotting time ([3]; 10 µM): 195 ± 7 s

Compound: carrageenan
- % Mononuclear cells [7, 8]: 28 ± 8%
- % Neutrophils [7, 8]: 67 ± 10%

Compound: C[C@@H]1C[C@H]2[C@@H]3CCC4=CC(=O)C=C[C@]4(C)[C@@]3(F)[C@@H](O)C[C@]2(C)[C@@]1(O)C(=O)CO [dexamethasone]
- carrageenan-induced increase in white blood cells ([7]; dexamethasone 10 mg/kg i.p. pretreatment): reversed
- % Mononuclear cells [7, 9]: 72 ± 9ª %
- % Neutrophils [7, 9]: 27 ± 9ª^,g %
- % Mononuclear cells [7, 8]: 90 ± 6ª %
- % Neutrophils [7, 8]: 9 ± 7ª %

— publication PMC9734322 (Inflammation Research, 2022)
